Series [1] relates to Calf thymus DNA. The experiment in a line: Binding affinity to calf thymus DNA by NMR spectroscopic analysis. The class given is nucleic-acid assay. Particulars: Bos taurus.
In series [2] the test system is Calf thymus DNA. The experiment in a line: Binding affinity to calf thymus DNA at 10:1 DNA to drug molar ratio by circular dichroism spectroscopic analysis. Type of series: nucleic-acid assay. Particulars: Bos taurus. For orientation: Circular dichroism is the unequal absorption of left and right circularly polarised light.
The subject of series [3] is Calf thymus DNA. The experiment in a line: Binding affinity to calf thymus DNA assessed as change in melting temperature at 5.2 X 10^-6 M by thermal denaturation assay. Type of series: nucleic-acid assay. Particulars: Bos taurus. In short, it runs like this:
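Calf thymus DNA filtered, concentration set by A259 (ε 6800). Drug in Me2SO diluted into 0.01 M phosphate pH 7.0. Final: drug 5.2×10⁻⁶ M, DNA 5.2×10⁻⁵ M (P), EDTA 1×10⁻⁵ M, 5% Me2SO. Equilibrated at 50 °C, then heated at 18 °C/h while absorbance was recorded. Tm corrected for volume expansion, temperature lag and baseline. ΔTm = Tm(complex) − Tm(DNA).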

For series [4], the system named is L1210. The series is described as follows: Inhibition of DNA synthesis in mouse L1210 cells assessed as [3H]-thymidine incorporation preincubated for 3 hrs before [3H]-thymidine addition measured after 1 hr by scintillation spectrometric analysis. Type of series: functional. Particulars: read-out: ED50 (the source's name). A digest of the protocol: (§1)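 L1210 cell assay run by a previously described method. Compounds were dissolved in Me2SO and diluted in growth medium to a final 1% Me2SO. The value reported is ED50.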
A general note: Incorporation of labelled thymidine or its analogues reports DNA synthesis.

The subject of series [5] is L1210. The experiment in a line: Inhibition of RNA synthesis in mouse L1210 cells assessed as [3H]-uridine incorporation preincubated for 3 hrs before [3H]-uridine addition measured after 1 hr by scintillation spectrometric analysis. Type of series: functional. Particulars: read-out: ED50 (the source's name). In short, it runs like this: as §1
In series [6] the test system is P388. The series is described as follows: Antitumor activity against mouse P388 cells allografted in mouse assessed as increase in life span at 15 mg/kg administered qd on day 1, 5 and 9 relative to control. The class given is functional. Particulars: P388, 24 h. A digest of the protocol: (§2)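 In vivo testing in tumour-bearing mice was run by the NCI Division of Cancer Treatment. Drug was given on a QD 1, 5, 9 schedule, and 15 mg/kg was the highest dose tested. Toxicity was judged by weight loss of treated animals. Activity is expressed as % increase in life-span (ILS) over untreated tumour-bearing controls.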

The test system of series [7] is P388. The experiment in a line: Antitumor activity against mouse P388 cells allografted in mouse assessed as increase in life span at 1.94 mg/kg administered qd on day 1, 5 and 9 relative to control. Type of series: functional. Particulars: P388, 24 h. A digest of the protocol:
as §2

A further series deals with Mus musculus. The experiment in a line: Toxicity in mouse allografted with mouse P388 cells assessed as weight loss at 1.94 to 15 mg/kg administered qd on day 1, 5 and 9. The class given is organism-based. More on the design: dose 1.94-15 mg/kg. In short, it runs like this: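 Mice were dosed on a QD 1, 5, 9 schedule at doses up to 15 mg/kg. Toxicity was judged by weight loss of treated animals.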

A further series relates to Escherichia coli. The series is described as follows: Induction of Escherichia coli omega enzyme-mediated relaxation of Escherichia coli (RR1) pBR313 closed circular DNA at 40 X 10^-12 mol preincubated for 10 mins followed by enzyme-addition measured after 30 mins by agarose gel electrophoretic analysis. A digest of the protocol:
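Plasmid pBR313 was isolated from E. coli RR1 cleared lysate by agarose A50 gel filtration. 1.10 μg DNA in 80 mM potassium phosphate pH 7.6, 3 mM MgCl2, 1 mM EDTA was preincubated with drug (40×10⁻¹² mol) for 10 min at 37 °C. About 300 units of ω enzyme were added for 30 min. The reaction was stopped with EDTA and phenol/chloroform extracted. Read-out was 0.7% agarose slab gel electrophoresis with ethidium staining, compared with ethidium bromide.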

For series [8], the system named is P388. The series is described as follows: Antitumor activity against mouse P388 cells allografted in mouse assessed as increase in life span at 0.108 mg/kg administered qd on day 1, 5 and 9 relative to control. Particulars: P388, 24 h. The class given is functional. A digest of the protocol:
as §2

Data on six molecules can be found in ChEMBL document CHEMBL3272214, “2-Deaminoactinomycin D, synthesis and interaction with deoxyribonucleic acid” (J Med Chem, 1977).

Activity calls are given as the source filed them. No cut-off for these calls is given here. *1 amine or outer side, *2 acyl side, *3 side chain or, on linkers, in order; H or OH if unused. Where a SMILES comes first, the peptide text is derived from it. Bridges are numbered along the chain shown (N, C = ends). Roman numbers before positions name the chains, in order. [ ]: non-standard residue; d: D form. Actinocin(1to9) = Cc1c2oc3c(C)ccc(C(=O)[*:2])c3nc-2c(C(=O)[*:1])c(N)c1=O; NMeV = CN[C@H](C(=O)O)C(C)C; Sar = CNCC(=O)O

With `Cc1c2oc3c(C)ccc(C(=O)N[C@@H]4C(=O)N[C@H](C(C)C)C(=O)N5CCC[C@H]5C(=O)N(C)CC(=O)N(C)[C@@H](C(C)C)C(=O)O[C@@H]4C)c3nc-2c(C(=O)N[C@@H]2C(=O)N[C@H](C(C)C)C(=O)N3CCC[C@H]3C(=O)N(C)CC(=O)N(C)[C@@H](C(C)C)C(=O)O[C@@H]2C)cc1=O`, the result in the series with Calf thymus DNA [1], in the series on Calf thymus DNA [2] and in the series on Escherichia coli was Active. Further, in the series with Calf thymus DNA [3], the ΔTm (usually the change in melting temperature against a reference sample) worked out at 9.9 °C. Besides, the figures for the EC50 with L1210 [4] and in the series on L1210 [5] were 63 µM and 0.7 µM, respectively. The increase in lifespan (ILS) (in general, the gain in survival time of treated over control animals, in per cent) at 15 mg/kg in the series on P388 [6] was determined as 92%. Besides, in the series with P388 [7], the increase in life span (ILS) at 1.94 mg/kg is 46%. Besides, in the series on Mus musculus, the Activity result is listed as “Non-toxic”.
For `CC[n+]1c(-c2ccccc2)c2cc(N)ccc2c2ccc(N)cc21`, the outcome in the series on Escherichia coli was Active.
As to `Cc1c2oc3c(C)ccc(C(=O)N[C@@H]4C(=O)N[C@H](C(C)C)C(=O)N5CCC[C@H]5C(=O)N(C)CC(=O)N(C)[C@@H](C(C)C)C(=O)O[C@@H]4C)c3nc-2c(C(=O)N[C@@H]2C(=O)N[C@H](C(C)C)C(=O)N3CCC[C@H]3C(=O)N(C)CC(=O)N(C)[C@@H](C(C)C)C(=O)O[C@@H]2C)c(O)c1=O`, the ΔTm in the series on Calf thymus DNA [3] was 0 °C. The EC50 in the series on L1210 [4] is greater than 100 µM; in the series with L1210 [5] it was 24 µM.
In the case of `Cc1c2oc3c(C)ccc(C(=O)N[C@@H]4C(=O)N[C@H](C(C)C)C(=O)N5CCC[C@H]5C(=O)N(C)CC(=O)N(C)[C@@H](C(C)C)C(=O)O[C@@H]4C)c3nc-2c(C(=O)N[C@@H]2C(=O)N[C@H](C(C)C)C(=O)N3CCC[C@H]3C(=O)N(C)CC(=O)N(C)[C@@H](C(C)C)C(=O)O[C@@H]2C)c(N)c1=O` [DACTINOMYCIN] (I: T[dV]P[Sar][NMeV] / II: T[dV]P[Sar][NMeV]; ester I:1-I:C, II:1-II:C; linker I:N-II:N via Actinocin(1to9)), the ΔTm in the series on Calf thymus DNA [3] turned out to be 7.1 °C. The EC50 was 0.4 µM in the series on L1210 [4] and 0.009 µM in the series with L1210 [5]. Moreover, the ILS at 0.108 mg/kg in the series with P388 [8] is 100%. Moreover, in the series with Escherichia coli, the outcome was Active.
As to `COc1cccc2c1C(=O)c1c(O)c3c(c(O)c1C2=O)C[C@@](O)(C(C)=O)C[C@@H]3O[C@H]1C[C@H](N)[C@H](O)[C@H](C)O1`, the outcome in the series on Escherichia coli was Active.
Regarding `Cc1c2oc3c(C)ccc(C(=O)N[C@@H]4C(=O)N[C@H](C(C)C)C(=O)N5CCC[C@H]5C(=O)N(C)CC(=O)N(C)[C@@H](C(C)C)C(=O)O[C@@H]4C)c3nc-2c(C(=O)N[C@@H]2C(=O)N[C@H](C(C)C)C(=O)N3CCC[C@H]3C(=O)N(C)CC(=O)N(C)[C@@H](C(C)C)C(=O)O[C@@H]2C)c(Cl)c1=O`, the result in the series with Calf thymus DNA [2] and in the series on Escherichia coli was Active. Also, in the series with Calf thymus DNA [3], the ΔTm is 1.6 °C. The EC50 amounted to 86 µM with L1210 [4] and 13 µM in the series on L1210 [5].
